Values belong to the compound of their own block, whether it stands above or below them. The source made the active and inactive calls. No cut-off for these calls is given here.
Key:
Oryctolagus cuniculus [1] = species on record: Oryctolagus cuniculus; test: (§1) Activation of troponin in rabbit fast skeletal muscle fibers assessed as increase in calcium stimulated activity by measuring compound concentration that produces 40% increase in myofibril ATPase activity at 25% of calcium concentration needed for maximal response by pyruvate kinase/lactate dehydrogenase-coupled based assay
Outline: (§2)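 Myofibril ATPase rate (used as a surrogate for force), with fast-skeletal myofibrils from rabbit muscle. For cardiac and slow-skeletal activity, mixed sarcomeres combine myosin and thin-filament preparations from fast, slow or cardiac muscle. AC40 is the concentration giving a 40% increase in ATPase activity at 25% of the calcium level needed for a maximal response in control preparations. Duplicate experiments.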

[2] = Extraction ratio in rat liver microsomes measured up to 90 mins by HPLC/MS/MS analysis; type: ADME, microsome; settings: read-out: ERH
[3] = Extraction ratio in human liver microsomes measured up to 90 mins by HPLC/MS/MS analysis; type: ADME, microsome; settings: read-out: ERH
Oryctolagus cuniculus [4] = species on record: Oryctolagus cuniculus; test: as §1, with “30%” for “40%”, “tension” for “myofibril ATPase activity”
Outline: (§3)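 Skinned-fiber tension assay on a mounted fiber, measuring the force–calcium relationship. Fast fibers are rabbit psoas; slow fibers are primarily slow rabbit semimembranosus. DF30 is the concentration giving a 30% increase in tension at 25% of the calcium level needed for a maximal response in control preparations.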

Oryctolagus cuniculus [5] = species on record: Oryctolagus cuniculus; test: Activation of troponin in rabbit primarily fast psoas muscle fibers assessed as increase in calcium level by skinned fiber assay; outline: as §3
Oryctolagus cuniculus [6] = species on record: Oryctolagus cuniculus; test: Activation of troponin C in rabbit primarily slow semi membranosus muscle fibers assessed as increase in calcium level by skinned fiber assay; outline: as §3
Bos taurus [7] = species on record: Bos taurus; test: as §1, with “troponin C” for “troponin”, “[…]” for “rabbit fast”, “[…] bovine cardiac” for “skeletal”; outline: as §2
Bos taurus [8] = species on record: Bos taurus; test: as §1, with “troponin C” for “troponin”, “bovine masseter slow” for “rabbit fast”; outline: as §2
Rattus norvegicus [9] = test: (§4) Volume of distribution at steady state in Sprague-Dawley rat at 1 mg/kg, po or 1 mg/kg iv via bolus by HPLC method; type: ADME, organism-based; settings: in vivo
Outline: (§5)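 Pharmacokinetics at a dose of 1 mg/kg, comparing oral and intravenous administration to derive bioavailability, clearance and steady-state volume of distribution. In rats, compounds were dosed as crystalline suspensions.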

Rattus norvegicus [10] = test: Oral bioavailability in Sprague-Dawley rat at 1 mg/kg by HPLC method; type: ADME, organism-based; settings: in vivo; outline: as §5
[11] = Fraction unbound in rat plasma at 5 uM after 6 hrs by equilibrium dialysis based HPLC method; type: ADME, cell-free
[12] = Fraction unbound in human plasma at 5 uM after 6 hrs by equilibrium dialysis based HPLC method; type: ADME, cell-free
[13] = as §4; type: ADME, organism-based; settings: Sprague-Dawley, in vivo, read-out: Vdss; outline: as §5
Rattus norvegicus [14] = test: Increase in muscle force in rat extensor digitorum longus muscle dosed systemically measured every two mins by in situ live fiber activity assay; type: functional, organism-based
[15] = Extraction ratio in dog liver microsomes measured up to 90 mins by HPLC/MS/MS analysis; type: ADME, Canis lupus familiaris, microsome; settings: read-out: ERH
[16] = Extraction ratio in mouse liver microsomes measured up to 90 mins by HPLC/MS/MS analysis; type: ADME, microsome; settings: read-out: ERH
Canis familiaris = test: Volume of distribution at steady state in Beagle dog at 1 mg/kg, po or 1 mg/kg iv via bolus by HPLC method; type: ADME, organism-based, Canis lupus familiaris; settings: in vivo; outline: as §5
Mus musculus = test: Volume of distribution at steady state in mouse at 1 mg/kg, po or 1 mg/kg iv via bolus by HPLC method; type: ADME, organism-based; settings: in vivo; outline: as §5
[17] = Oral bioavailability in Beagle dog at 1 mg/kg by HPLC method; type: ADME, organism-based, Canis lupus familiaris; settings: in vivo; outline: as §5
[18] = Oral bioavailability in mouse at 1 mg/kg by HPLC method; type: ADME, organism-based; settings: in vivo; outline: as §5
[19] = Apparent permeability of the compound in human Caco2 cells; type: ADME, cell-based; settings: caco-2
Cytochrome P450 1A2 [20] = molecular target: T1, Cytochrome P450 1A2 (Homo sapiens, UniProt P05177); test: Inhibition of CYP1A2 in human liver microsomes using phenacetin as substrate in presence of NADP; type: ADME
T1 sequence (P05177 whole entry): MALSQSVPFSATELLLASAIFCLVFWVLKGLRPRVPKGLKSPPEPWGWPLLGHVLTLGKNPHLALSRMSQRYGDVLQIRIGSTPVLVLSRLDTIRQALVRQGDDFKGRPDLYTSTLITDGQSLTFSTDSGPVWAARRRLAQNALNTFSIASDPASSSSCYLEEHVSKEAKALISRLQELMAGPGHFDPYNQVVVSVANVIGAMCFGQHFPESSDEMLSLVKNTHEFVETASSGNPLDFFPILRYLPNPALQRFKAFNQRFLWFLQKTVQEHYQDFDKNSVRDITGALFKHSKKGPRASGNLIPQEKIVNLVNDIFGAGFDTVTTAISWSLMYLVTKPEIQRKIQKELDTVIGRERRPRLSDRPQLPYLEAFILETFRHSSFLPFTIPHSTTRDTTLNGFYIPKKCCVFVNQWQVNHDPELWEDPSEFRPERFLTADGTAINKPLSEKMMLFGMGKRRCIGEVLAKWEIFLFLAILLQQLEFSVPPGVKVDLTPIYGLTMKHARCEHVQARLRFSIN

Cytochrome P450 1A2 [21] = molecular target: T1, Cytochrome P450 1A2; test: Time dependent inhibition of CYP1A2 in human liver microsomes using phenacetin as substrate preincubated for 30 mins followed by NADP addition; settings: TDE = time-dependent effect

SMILES: CC(C)(C)n1c(O)nc2ncc(Br)nc21
- hepatic extraction ratio at 1.5 h [2]: 0.3
- hepatic extraction ratio at 1.5 h [3]: 0.2

SMILES: CCC(CC)n1c(=O)[nH]c2ncc(C(F)(F)F)nc21
- EC40 (Oryctolagus cuniculus [1]): 11.3 µM

SMILES: CC(=O)c1cnc2nc(O)n([C@@H](C)c3ccccc3)c2n1
- EC40 (Oryctolagus cuniculus [1]): > 49 µM

SMILES: O=c1[nH]c2ncc(Br)nc2n1C1CCCCC1
- EC40 (Oryctolagus cuniculus [1]): 10 µM

SMILES: O=c1[nH]c2ncc(Br)nc2n1C1CC1
- EC40 (Oryctolagus cuniculus [1]): > 49 µM

SMILES: C[C@H](c1ccccc1)n1c(=O)[nH]c2ncc(-c3ccco3)nc21
- EC40 (Oryctolagus cuniculus [1]): > 49 µM

SMILES: CCC(CC)n1c(=O)[nH]c2ncc(OC)nc21
- EC40 (Oryctolagus cuniculus [1]): 2.2 µM

SMILES: CCC(CC)n1c(O)nc2ncc(OC)nc21
- hepatic extraction ratio at 1.5 h [2]: > 0.7
- hepatic extraction ratio at 1.5 h [3]: < 0.2

SMILES: CC(C)(C)n1c(=O)[nH]c2ncc(Br)nc21
- EC40 (Oryctolagus cuniculus [1]): 0.8 µM
- EC30 (Oryctolagus cuniculus [4]): 4.6 µM

SMILES: CCC(CC)n1c(=O)[nH]c2nccnc21
- EC40 (Oryctolagus cuniculus [1]): 14 µM

SMILES: C#Cc1cnc2nc(O)n(C(CC)CC)c2n1 [TIRASEMTIV]
- EC40 (Oryctolagus cuniculus [1]): 0.1 µM
- EC30 (Oryctolagus cuniculus [4]): 0.3 µM
- hepatic extraction ratio at 1.5 h [2]: 0.26 to 0.3
- hepatic extraction ratio at 1.5 h [3]: < 0.2
- Vd [13]: 0.8 to 2.6 L/kg
- F (Rattus norvegicus [10]): 98%
- Fu [11]: 6.9%
- Fu [12]: 1.9%
- Activity (Rattus norvegicus [14]): Dose-dependent effect
- hepatic extraction ratio at 1.5 h [15]: < 0.21
- hepatic extraction ratio at 1.5 h [16]: 0.24
- Vdss (Canis familiaris): 1.7 L/kg
- Vdss (Mus musculus): 1 L/kg
- bioavailability [17]: 93%
- bioavailability [18]: 43%
- Papp [19]: > 50 ×10⁻⁶ cm/s
- IC50 (Cytochrome P450 1A2 [20]): 20 µM
- inhibition (INH) (Cytochrome P450 1A2 [21]): Tde

SMILES: C#Cc1cnc2oc(=O)n(C(CC)CC)c2n1
- EC40 (Oryctolagus cuniculus [1]): > 39.2 µM

SMILES: CCC(CC)n1c(O)nc2ncc(C)nc21
- hepatic extraction ratio at 1.5 h [2]: 0.7
- hepatic extraction ratio at 1.5 h [3]: < 0.2

SMILES: C=Cc1cnc2[nH]c(=O)n([C@@H](C)c3ccccc3)c2n1
- EC40 (Oryctolagus cuniculus [1]): 3.5 µM
- EC30 (Oryctolagus cuniculus [4]): 4.6 µM

SMILES: CC[C@H](C)n1c(O)nc2ncc(Br)nc21
- hepatic extraction ratio at 1.5 h [2]: 0.3
- hepatic extraction ratio at 1.5 h [3]: < 0.2

SMILES: C[C@@H](c1ccccc1)n1c(=O)[nH]c2ncc(C#N)nc21
- EC40 (Oryctolagus cuniculus [1]): > 49 µM

SMILES: C=Cc1cnc2[nH]c(=O)n(C(CC)CC)c2n1
- EC40 (Oryctolagus cuniculus [1]): 1.1 µM
- EC30 (Oryctolagus cuniculus [4]): 1.1 µM
- hepatic extraction ratio at 1.5 h [2]: > 0.7
- hepatic extraction ratio at 1.5 h [3]: 0.5

SMILES: CCC(CC)n1c(=O)[nH]c2ncc(C#N)nc21
- EC40 (Oryctolagus cuniculus [1]): 36.3 µM

SMILES: CCC(CC)n1c(=O)[nH]c2ncc(Br)nc21
- EC40 (Oryctolagus cuniculus [1]): 0.3 µM
- EC30 (Oryctolagus cuniculus [4]): 0.4 µM

SMILES: C[C@@H](c1ccccc1)n1c(=O)[nH]c2ncc(-c3ccccc3)nc21
- EC40 (Oryctolagus cuniculus [1]): > 49 µM

SMILES: C[C@@H](c1ccccc1)n1c(O)nc2ncc(Br)nc21
- hepatic extraction ratio at 1.5 h [2]: 0.5
- hepatic extraction ratio at 1.5 h [3]: < 0.3

SMILES: CCC(CC)n1c(O)nc2ncc(Br)nc21
- hepatic extraction ratio at 1.5 h [2]: 0.4
- hepatic extraction ratio at 1.5 h [3]: < 0.2
- Vdss (Rattus norvegicus [9]): 6.5 L/kg
- F (Rattus norvegicus [10]): 62%
- Fu [11]: 1.3%
- Fu [12]: 0.5%

SMILES: CC(C)n1c(=O)[nH]c2ncc(Br)nc21
- EC40 (Oryctolagus cuniculus [1]): 6 µM
- EC30 (Oryctolagus cuniculus [4]): 2.2 µM

SMILES: C#Cc1cnc2nc(OC)n(C(CC)CC)c2n1
- EC40 (Oryctolagus cuniculus [1]): > 39.2 µM

SMILES: COc1cnc2[nH]c(=O)n([C@@H](C)c3ccccc3)c2n1
- EC40 (Oryctolagus cuniculus [1]): 8.9 µM

Next, values leading:

- EC40 (Oryctolagus cuniculus [1]): > 49 µM
SMILES: CC#Cc1cnc2[nH]c(=O)n(C(CC)CC)c2n1

- EC40 (Oryctolagus cuniculus [1]): > 49 µM
SMILES: O=c1[nH]c2ncc(-c3ccco3)nc2n1Cc1ccccc1

- hepatic extraction ratio at 1.5 h [2]: 0.2
- hepatic extraction ratio at 1.5 h [3]: < 0.2
SMILES: CCC(CC)n1c(O)nc2ncc(C(F)(F)F)nc21

- hepatic extraction ratio at 1.5 h [2]: < 0.2
- hepatic extraction ratio at 1.5 h [3]: < 0.2
SMILES: CCC(CC)n1c(O)nc2ncc(C#N)nc21

- EC40 (Oryctolagus cuniculus [1]): 2 µM
- EC30 (Oryctolagus cuniculus [4]): 4.4 µM
SMILES: CCC(CC)n1c(=O)[nH]c2ncc(C)nc21

- Activity (Oryctolagus cuniculus [5]): Active
- Activity (Oryctolagus cuniculus [6]): inactive
- EC40 (Oryctolagus cuniculus [1]): 7 µM
- EC40 (Bos taurus [7]): > 49 µM
- EC40 (Bos taurus [8]): > 39 µM
- EC30 (Oryctolagus cuniculus [4]): 30.6 µM
SMILES: C[C@@H](c1ccccc1)n1c(=O)[nH]c2ncc(-c3ccco3)nc21

- EC40 (Oryctolagus cuniculus [1]): 0.5 µM
- EC30 (Oryctolagus cuniculus [4]): 0.6 µM
- hepatic extraction ratio at 1.5 h [2]: 0.4
- hepatic extraction ratio at 1.5 h [3]: < 0.2
- Vdss (Rattus norvegicus [9]): 3.4 L/kg
- F (Rattus norvegicus [10]): 100%
- Fu [11]: 1.1%
- Fu [12]: 0.8%
SMILES: CCC(CC)n1c(=O)[nH]c2ncc(Cl)nc21

- EC40 (Oryctolagus cuniculus [1]): > 49 µM
SMILES: C[C@@H](c1ccccc1)n1c(=O)[nH]c2ncc(S(C)(=O)=O)nc21

- EC40 (Oryctolagus cuniculus [1]): 2.6 µM
- EC30 (Oryctolagus cuniculus [4]): 3.8 µM
SMILES: CSc1cnc2[nH]c(=O)n([C@@H](C)c3ccccc3)c2n1

- EC40 (Oryctolagus cuniculus [1]): 21.8 µM
SMILES: CCc1cnc2[nH]c(=O)n([C@@H](C)c3ccccc3)c2n1

- EC40 (Oryctolagus cuniculus [1]): 1 µM
- EC30 (Oryctolagus cuniculus [4]): 5.1 µM
SMILES: CC[C@H](C)n1c(=O)[nH]c2ncc(Br)nc21

- EC40 (Oryctolagus cuniculus [1]): 1.6 µM
- EC30 (Oryctolagus cuniculus [4]): 3 µM
SMILES: C[C@@H](c1ccccc1)n1c(=O)[nH]c2ncc(Br)nc21

From ChEMBL document CHEMBL4145557, “Discovery of Tirasemtiv, the First Direct Fast Skeletal Muscle Troponin Activator” (ACS Med Chem Lett, 2018)
